Blank lines part the entries; values can stand above or below the compound they belong to.
Legend:
[1] = molecular target: T1, Sodium- and chloride-dependent GABA transporter 1 (Mus musculus, UniProt P31648); assay: Inhibition of mouse GAT1 expressed in HEK293 cells by [3H]GABA uptake assay; format: cell-based
[2] = molecular target: T2, Sodium- and chloride-dependent GABA transporter 1 (Homo sapiens, UniProt P30531); assay: Inhibition of human GAT1 expressed in HEK293 cells by [3H]GABA uptake assay; format: cell-based
[3] = molecular target: T2, Sodium- and chloride-dependent GABA transporter 1; assay: Binding affinity to human GAT1 expressed in HEK293 cells using NO71156 as unlabelled marker by LC-ESI-MS-MS based competitive MS binding assay; format: cell-based
Summary of the method: (§1)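 Competitive MS Binding Assay using membrane preparations from HEK293 cells expressing the transporter. hGAT-1 membranes were prepared the same way as mGAT1 membranes. Affinity reported as pKi ± SEM from three independent experiments.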

[4] = molecular target: T1, Sodium- and chloride-dependent GABA transporter 1; assay: Binding affinity to mouse GAT1 expressed in HEK293 cells using NO71156 as unlabelled marker by LC-ESI-MS-MS based competitive MS binding assay; format: cell-based; summary of the method: as §1
[5] = species on record: Mus musculus; assay: Selectivity for mouse GAT1 over mouse GAT4
[6] = molecular target: T3, GABA transporter 2 (Mus musculus) (UniProt P31651); assay: Inhibition of mouse GAT2 expressed in HEK293 cells assessed as remaining [3H]GABA uptake at 100 uM by [3H]GABA uptake assay; format: cell-based
T3 sequence (whole entry): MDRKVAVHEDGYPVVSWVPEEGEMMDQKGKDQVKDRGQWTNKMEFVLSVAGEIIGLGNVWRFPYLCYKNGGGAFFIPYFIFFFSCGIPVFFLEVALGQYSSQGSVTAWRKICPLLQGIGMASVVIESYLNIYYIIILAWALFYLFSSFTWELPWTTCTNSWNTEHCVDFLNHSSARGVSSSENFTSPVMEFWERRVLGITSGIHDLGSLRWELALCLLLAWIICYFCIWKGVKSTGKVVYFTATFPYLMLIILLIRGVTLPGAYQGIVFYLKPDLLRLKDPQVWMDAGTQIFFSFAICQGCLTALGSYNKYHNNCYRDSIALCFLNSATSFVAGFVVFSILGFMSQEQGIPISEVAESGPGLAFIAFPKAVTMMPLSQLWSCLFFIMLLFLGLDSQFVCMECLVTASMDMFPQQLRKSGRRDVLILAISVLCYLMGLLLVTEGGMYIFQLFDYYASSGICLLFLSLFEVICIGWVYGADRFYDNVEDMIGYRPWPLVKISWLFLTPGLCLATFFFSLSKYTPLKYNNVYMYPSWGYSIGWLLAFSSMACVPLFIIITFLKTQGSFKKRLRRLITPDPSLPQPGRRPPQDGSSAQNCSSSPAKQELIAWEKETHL
Summary of the method: (§2)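 Transfected HEK293 cells (mGAT1–4) tested for [3H]GABA uptake at 100 µM test substance. Remaining uptake is expressed against a control without inhibitor.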

[7] = molecular target: T4, GABA transporter 3 (Mus musculus) (UniProt P31649); assay: Inhibition of mouse GAT3 expressed in HEK293 cells assessed as remaining [3H]GABA uptake at 100 uM by [3H]GABA uptake assay; format: cell-based; summary of the method: as §2
T4 sequence (whole entry): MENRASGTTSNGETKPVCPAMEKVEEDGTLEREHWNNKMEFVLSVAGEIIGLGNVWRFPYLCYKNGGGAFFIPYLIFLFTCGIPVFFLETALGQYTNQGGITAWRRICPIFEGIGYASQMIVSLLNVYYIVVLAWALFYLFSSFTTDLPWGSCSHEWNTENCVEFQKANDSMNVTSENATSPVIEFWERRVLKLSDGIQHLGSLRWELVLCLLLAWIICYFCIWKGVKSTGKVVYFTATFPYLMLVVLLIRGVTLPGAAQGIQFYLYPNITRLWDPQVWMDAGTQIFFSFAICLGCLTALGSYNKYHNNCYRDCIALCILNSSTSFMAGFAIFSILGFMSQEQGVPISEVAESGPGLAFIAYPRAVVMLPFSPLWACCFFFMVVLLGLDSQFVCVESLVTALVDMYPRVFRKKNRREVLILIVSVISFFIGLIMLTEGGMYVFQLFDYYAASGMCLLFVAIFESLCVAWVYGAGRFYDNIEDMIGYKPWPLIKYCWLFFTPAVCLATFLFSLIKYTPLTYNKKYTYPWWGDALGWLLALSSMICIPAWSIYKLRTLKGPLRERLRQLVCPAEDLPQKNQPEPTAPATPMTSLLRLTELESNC

[8] = molecular target: T5, GABA transporter 4 (Mus musculus) (UniProt P31650); assay: Inhibition of mouse GAT4 expressed in HEK293 cells assessed as remaining [3H]GABA uptake at 100 uM by [3H]GABA uptake assay; format: cell-based; summary of the method: as §2
T5 sequence (whole entry): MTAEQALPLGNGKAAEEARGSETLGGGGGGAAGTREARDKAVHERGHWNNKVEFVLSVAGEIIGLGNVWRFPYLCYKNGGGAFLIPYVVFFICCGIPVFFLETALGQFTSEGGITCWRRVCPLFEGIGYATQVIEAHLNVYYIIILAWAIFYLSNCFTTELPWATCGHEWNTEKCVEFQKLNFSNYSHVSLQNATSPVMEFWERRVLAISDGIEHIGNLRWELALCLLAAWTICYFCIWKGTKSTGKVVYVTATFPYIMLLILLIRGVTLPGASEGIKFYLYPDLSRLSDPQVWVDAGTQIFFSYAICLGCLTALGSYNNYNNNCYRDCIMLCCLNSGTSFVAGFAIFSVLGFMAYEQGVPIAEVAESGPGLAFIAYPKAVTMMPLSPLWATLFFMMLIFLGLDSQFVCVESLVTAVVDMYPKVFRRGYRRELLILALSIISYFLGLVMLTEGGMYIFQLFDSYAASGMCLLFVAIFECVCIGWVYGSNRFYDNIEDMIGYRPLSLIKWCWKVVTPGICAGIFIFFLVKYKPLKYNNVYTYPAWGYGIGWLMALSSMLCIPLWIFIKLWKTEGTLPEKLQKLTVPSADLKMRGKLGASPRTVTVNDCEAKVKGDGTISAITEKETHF

[9] = molecular target: T6, GABA transporter 3 (Mus musculus, UniProt P31649); assay: Inhibition of mouse GAT3 expressed in HEK293 cells by [3H]GABA uptake assay; format: cell-based
T6 sequence (P31649 whole entry): T4 sequence (whole entry)

[10] = molecular target: T7, GABA transporter 4 (Mus musculus, UniProt P31650); assay: Inhibition of mouse GAT4 expressed in HEK293 cells by [3H]GABA uptake assay; format: cell-based
T7 sequence (P31650 whole entry): T5 sequence (whole entry)

[11] = molecular target: Sodium- and chloride-dependent GABA transporter 1 (Mus musculus) (UniProt P31648); assay: Inhibition of mouse GAT1 expressed in HEK293 cells assessed as remaining [3H]GABA uptake at 100 uM by [3H]GABA uptake assay; format: cell-based; summary of the method: as §2
[12] = molecular target: T8, GABA transporter 2 (Mus musculus, UniProt P31651); assay: Inhibition of mouse GAT2 expressed in HEK293 cells by [3H]GABA uptake assay; format: cell-based
T8 sequence (P31651 whole entry): T3 sequence (whole entry)
Summary of the method: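 [3H]GABA uptake inhibition in HEK293 cells expressing mGAT1–4 or hGAT-1, reported as pIC50 (mean ± SEM, n = 3 independent experiments). The hGAT-1 assay matched the mGAT1 assay except that HEK293 […] expressing hGAT-1 was used.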

[13] = molecular target: Sodium- and chloride-dependent GABA transporter 1 (Mus musculus) (UniProt P31648); assay: Inhibition of mouse GAT1 expressed in HEK293 cells assessed as remaining [3H]GABA uptake at 1 mM by [3H]GABA uptake assay; format: cell-based
Summary of the method: (§3)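 Radioactive [3H]GABA uptake run in HEK293 cells expressing mGAT1–4 with 1 mM test substance. Readout is % remaining uptake relative to an inhibitor-free control.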

[14] = molecular target: T3, GABA transporter 2 (Mus musculus); assay: Inhibition of mouse GAT2 expressed in HEK293 cells assessed as remaining [3H]GABA uptake at 1 mM by [3H]GABA uptake assay; format: cell-based; summary of the method: as §3
[15] = molecular target: T4, GABA transporter 3 (Mus musculus); assay: Inhibition of mouse GAT3 expressed in HEK293 cells assessed as remaining [3H]GABA uptake at 1 mM by [3H]GABA uptake assay; format: cell-based; summary of the method: as §3
[16] = molecular target: T5, GABA transporter 4 (Mus musculus); assay: Inhibition of mouse GAT4 expressed in HEK293 cells assessed as remaining [3H]GABA uptake at 1 mM by [3H]GABA uptake assay; format: cell-based; summary of the method: as §3

T2 sequence (P30531 whole entry): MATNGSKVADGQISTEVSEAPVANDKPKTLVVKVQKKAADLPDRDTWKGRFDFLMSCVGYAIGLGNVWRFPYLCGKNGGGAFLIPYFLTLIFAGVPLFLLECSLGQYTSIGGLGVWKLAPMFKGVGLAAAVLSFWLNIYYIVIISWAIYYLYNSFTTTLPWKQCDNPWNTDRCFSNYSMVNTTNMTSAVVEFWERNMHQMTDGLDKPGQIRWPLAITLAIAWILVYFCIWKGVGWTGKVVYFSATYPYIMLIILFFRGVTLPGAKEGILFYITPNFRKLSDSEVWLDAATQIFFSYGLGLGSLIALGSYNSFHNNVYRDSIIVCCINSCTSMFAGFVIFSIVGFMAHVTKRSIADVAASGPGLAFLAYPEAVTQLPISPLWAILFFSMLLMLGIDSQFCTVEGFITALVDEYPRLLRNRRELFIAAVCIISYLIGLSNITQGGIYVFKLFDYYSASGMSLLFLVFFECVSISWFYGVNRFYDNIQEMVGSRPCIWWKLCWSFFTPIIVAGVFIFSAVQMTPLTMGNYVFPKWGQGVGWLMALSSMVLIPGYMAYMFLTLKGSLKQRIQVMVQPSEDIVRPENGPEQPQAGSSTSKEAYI

Structure (SMILES): Cc1ccsc1C(=CCCN1CCC[C@@H]1[C@H](O)C(=O)O)c1sccc1C (racemic)
IC50 [1]: 2.14 µM | IC50 [9]: 42.7 µM | IC50 [2]: 0.724 µM | Ki [3]: 0.0661 µM | Ki [4]: 0.102 µM | Selectivity ratio [5]: > 47 | Activity [6]: 58% | Activity [8]: 59%

Structure (SMILES): N[C@H](C(=O)O)[C@H]1CCCN1CCC=C(c1ccccc1)c1ccccc1 (racemic)
IC50 [1]: 34.7 µM | Activity [6]: 61% | Activity [7]: 71% | Activity [8]: 83%

Structure (SMILES): Cc1ccsc1C(=CCCN1CCC[C@@H]1[C@H](N)C(=O)O)c1sccc1C (racemic)
IC50 [1]: 100 µM | IC50 [12]: 100 µM | IC50 [10]: 100 µM | Ki [3]: 19.1 µM | Ki [4]: 37.2 µM | Activity [7]: 63%

Structure (SMILES): CC(C)(C(=O)O)[C@H]1CCCN1 (racemic)
Activity [13]: 83% | Activity [14]: 108% | Activity [15]: 93% | Activity [16]: 95%

Structure (SMILES): O=C(O)C1([C@H]2CCCN2)CCC1 (racemic)
Activity [13]: 92% | Activity [14]: 91% | Activity [15]: 73% | Activity [16]: 110%

Structure (SMILES): Cc1ccsc1C(=CCCN1CCC[C@@H](C(=O)O)C1)c1sccc1C [TIAGABINE]
Ki [4]: 0.0372 µM

More lines, now with the values ahead:

IC50 [1]: 3.39 µM | IC50 [2]: 4.17 µM | Ki [3]: 1.1 µM | Ki [4]: 1.07 µM | Selectivity ratio [5]: > 29 | Activity [6]: 63% | Activity [7]: 90% | Activity [8]: 74%
Structure (SMILES): Cc1ccsc1C(=CCCN1CCC[C@@H]1[C@@H](O)C(=O)O)c1sccc1C (racemic)

IC50 [9]: 17 µM | IC50 [10]: 5.75 µM | Activity [11]: 68% | Activity [6]: 56%
Structure (SMILES): COc1ccc(C(OCCN2CCC[C@@H]2[C@@H](O)C(=O)O)(c2ccc(OC)cc2)c2ccc(OC)cc2)cc1 (racemic)

IC50 [10]: 6.61 µM | Activity [11]: 80% | Activity [6]: 64% | Activity [7]: 70%
Structure (SMILES): COc1ccc(C(OCCN2CCC[C@@H]2[C@H](O)C(=O)O)(c2ccc(OC)cc2)c2ccc(OC)cc2)cc1 (racemic)

IC50 [1]: 49 µM | IC50 [9]: 11.5 µM | IC50 [10]: 17.4 µM | Activity [6]: 66%
Structure (SMILES): N[C@@H](C(=O)O)[C@H]1CCCN1CCC=C(c1ccccc1)c1ccccc1 (racemic)

IC50 [1]: 14.1 µM | IC50 [12]: 42.7 µM | IC50 [9]: 30.2 µM | IC50 [10]: 31.6 µM | Ki [3]: 20.4 µM | Ki [4]: 17.4 µM
Structure (SMILES): Cc1ccsc1C(=CCCN1CCC[C@@H]1[C@@H](N)C(=O)O)c1sccc1C (racemic)
